# Experimental data reported in ChEMBL document CHEMBL3763092, “Design and synthesis of pyrrolobenzodiazepine-gallic hybrid agents as p53-dependent and -independent apoptogenic signaling in melanoma cells” (Eur J Med Chem, 2016).
# Calls of active or inactive are those of the source. The rule behind the calls is not given here.
# Key:
# A-375 [1] = assay: Cytotoxicity against human A375 cells expressing p53 wild type assessed as cell viability at 1 uM after 24 hrs by MTT assay; type: functional; settings: A-375, 24 h, read-out: Activity
# Outline: (§1)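 Cells were exposed to compound at 1 µM for 24 h, then growth and viability were read by MTT assay. Media: A375 in DMEM; RPMI7951 and MCF-7 in MEM; A549 in RPMI1640; H1299 in DMEM-F12; all with 10% FCS and penicillin/streptomycin, at 37 °C and 5% CO2. Fibroblasts came from adult foreskin. DMSO stocks were 10 mM.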
# [2] = Cytotoxicity against human RPMI7951 cells expressing p53 mutant assessed as cell viability at 1 uM after 24 hrs by MTT assay; type: functional; settings: RPMI-7951, 24 h, read-out: Activity; outline: as §1
# MCF7 = assay: Cytotoxicity against human MCF7 cells expressing p53 wild type assessed as cell viability at 1 uM after 24 hrs by MTT assay; type: functional; settings: MCF7, 24 h, read-out: Activity; outline: as §1
# A549 = assay: Cytotoxicity against human A549 cells assessed as cell viability at 1 uM after 24 hrs by MTT assay; type: functional; settings: A549, 24 h, read-out: Activity; outline: as §1
# [3] = Cytotoxicity against p53 knockout human H1299 cells assessed as cell viability at 1 uM after 24 hrs by MTT assay; type: functional; settings: NCI-H1299, 24 h, read-out: Activity; outline: as §1
# [4] = Cytotoxicity against human fibroblast cells expressing p53 wild type assessed as cell viability at 1 uM after 24 hrs by MTT assay; type: cell-based; settings: read-out: Activity; outline: as §1
# A-375 [5] = assay: Induction of reactive oxygen species generation in human A375 cells expressing p53 wild type assessed as increase in intracellular H2O2 level at 0.5 uM after 24 hrs by DCFH-DA staining based fluorescence analysis; type: functional, cell-based
# Outline: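 A375 cells were treated with 0.5 µM for 0, 12 and 24 h and stained with DCFH-DA to detect intracellular H2O2.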
# A-375 [6] = assay: Induction of DNA lesion in human A375 cells expressing p53 wild type assessed as increase in 8-oxoguanine expression at 0.5 uM after 24 hrs by immunohistochemical analysis; type: functional, cell-based
# Outline: (§2)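 A375 cells on coverslips (1 × 10^4) were treated with 0.5 µM for 24 h. Cells were fixed in 4% formaldehyde for 5 min at 4 °C, permeabilized with 0.5% Triton X-100, and blocked with 5% BSA at 37 °C for 45 min. Primary antibodies were applied for 1 h at RT: mouse anti-p-ATR and anti-p-ATM 1:1000, anti-8-oxoguanine 1:250, COX IV and cytochrome c 1:1000. Secondary antibodies (rhodamine for 8-oxoguanine) followed for 30 min. DAPI counterstain.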
# A-375 [7] = assay: Induction of DNA damage in human A375 cells expressing p53 wild type assessed as increase in ATR/ATM activation at 0.5 uM after 24 hrs by immuohistochemistry analysis; type: functional, cell-based; outline: as §2
# A-375 [8] = assay: Increase in Chk1 phosphorylation in human A375 cells expressing p53 wild type at 0.5 uM after 24 hrs by western blot analysis; type: functional, cell-based
# Outline: (§3)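 A375 cells were exposed to 0.5 µM for 24 h, and lysates were immunoblotted with specific antibodies (p53, Cdc25c, p-Chk1, Bcl-xL, PARP, caspase-3). GAPDH served as loading control. Three independent experiments.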
# A-375 [9] = assay: Decrease in Cdc25c level in human A375 cells expressing p53 wild type at 0.5 uM after 24 hrs by western blot analysis; type: functional, cell-based; outline: as §3
# A-375 [10] = assay: Effect on cell cycle distribution in human A375 cells expressing p53 wild type assessed as number of cells at S-phase at 0.5 uM after 24 hrs by FACS analysis (reference value: 13.8 %); type: functional
# A-375 [11] = assay: Effect on cell cycle distribution in human A375 cells expressing p53 wild type assessed as number of cells at G2/M phase at 0.5 uM after 24 hrs by FACS analysis (reference value: 12.1 %); type: functional
# A-375 [12] = assay: Effect on cell cycle distribution in human A375 cells expressing p53 wild type assessed as number of cells at G0/G1 phase at 0.5 uM after 24 hrs by FACS analysis Rvb = 74.1 %); type: functional
# A-375 [13] = assay: Effect on cell cycle distribution in human A375 cells expressing p53 wild type assessed as number of cells at subG1 phase at 0.5 uM after 24 hrs by FACS analysis (reference value: 1 %); type: functional
# A-375 [14] = assay: Induction of apoptosis in human A375 cells expressing p53 wild type assessed as increase in p53 levels at 0.5 uM after 24 hrs by western blot analysis; type: functional, cell-based; outline: as §3
# A-375 [15] = assay: Induction of apoptosis in human A375 cells expressing p53 wild type assessed as decrease in Bcl-xl levels at 0.5 uM after 24 hrs by western blot analysis; type: functional, cell-based; outline: as §3
# A-375 [16] = assay: Induction of apoptosis in human A375 cells expressing p53 wild type assessed as increase in cleaved caspase-3 levels at 0.5 uM after 24 hrs by western blot analysis; type: functional, cell-based; outline: as §3
# A-375 [17] = assay: Induction of apoptosis in human A375 cells expressing p53 wild type assessed as increase in cleaved PARP levels at 0.5 uM after 24 hrs by western blot analysis; type: functional, cell-based; outline: as §3
# A-375 [18] = assay: Induction of apoptosis in human A375 cells expressing p53 wild type assessed as increase in p53 mRNA level by RT- qPCR analysis; type: functional, cell-based; settings: TDE = time-dependent effect
# Outline: (§4)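 Quantitative real-time PCR on A375 cells over a time course, measuring p53, bax and bcl-xl mRNA normalized to GAPDH mRNA.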
# A-375 [19] = assay: Induction of apoptosis in human A375 cells expressing p53 wild type assessed as increase in bax mRNA level by RT- qPCR analysis; type: functional, cell-based; settings: TDE = time-dependent effect; outline: as §4
# A-375 [20] = assay: Induction of apoptosis in human A375 cells expressing p53 wild type assessed as decrease in bcl-xl mRNA level by RT- qPCR analysis; type: functional, cell-based; settings: TDE = time-dependent effect; outline: as §4
# A-375 [21] = assay: Induction of apoptosis in human A375 cells expressing p53 wild type assessed as decrease in mitochondrial membrane potential at 0.5 uM after 12 hrs by DiOC6 dye based flow cytometry; type: functional, cell-based
# Outline: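 A375 cells were treated with 0.5 µM for 0, 12 and 24 h, labeled with DiOC6 and analyzed by flow cytometry. Three independent experiments.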
# A-375 [22] = assay: Induction of apoptosis in human A375 cells expressing p53 wild type assessed as increase release of cytochrome c from mitochondria to cytosol at 0.5 uM after 24 hrs by immunofluorescence analysis; type: functional, cell-based; outline: as §2
# A-375 [23] = assay: Induction of apoptosis in human A375 cells expressing p53 wild type assessed as lysosomal H+ concentration at 0.5 uM after 24 and 48 hrs by flow cytometric analysis; type: functional, cell-based
# Outline: (§5)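 Cells were loaded with LysoTracker Green (75 nM) for 15 min at 37 °C before treatment with 0.5 µM for the indicated times. After washing, mean fluorescence was quantified by flow cytometry. For p53 knockdown, A375 cells (6 × 10^4/well, antibiotic-free DMEM) were transfected with 30 nM tp53 siRNA or non-target siRNA using Lipofectamine RNAiMAX and harvested at 24 h.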
# A-375 [24] = assay: Induction of apoptosis in human A375 cells transfected with siRNA p53 assessed as decrease in lysosomal H+ concentration at 0.5 uM after 24 and 48 hrs by flow cytometric analysis; type: functional, cell-based; outline: as §5
# RPMI-7951 [25] = assay: Induction of apoptosis in human RPMI7951 cells expressing p53 mutant assessed as decrease in lysosomal H+ concentration at 0.5 uM after 24 and 48 hrs by flow cytometric analysis; type: functional, cell-based; outline: as §5
# RPMI-7951 [26] = assay: Induction of apoptosis in human RPMI7951 cells expressing p53 mutant assessed as increased release of cathepsin D to cytosol at 0.5 uM by immunofluorescent staining analysis; type: functional, cell-based
# Outline: (§6)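 RPMI7951 cells on coverslips (1 × 10^4) were treated with 0.5 µM for 24 h. Immunofluorescence steps: fixation in 4% formaldehyde, permeabilization with 0.5% Triton X-100, blocking with 5% BSA. Primary antibodies: rabbit anti-cathepsin D and mouse anti-LAMP-1 at 1:500, cytochrome c and COX IV at 1:1000, 1 h at RT. Secondary antibodies for 30 min. DAPI counterstain.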
# RPMI-7951 [27] = assay: Induction of apoptosis in human RPMI7951 cells expressing p53 mutant assessed as increased release of cytochrome c to cytosol at 0.5 uM by immunofluorescent staining analysis; type: functional, cell-based; outline: as §6
# RPMI-7951 [28] = assay: Induction of apoptosis in human RPMI7951 cells expressing p53 mutant assessed as PARP cleavage at 0.5 uM after 24 hrs by western blot analysis; type: functional, cell-based
# B16 [29] = assay: Antitumor activity against mouse B16 cells xenografted in ICR mouse assessed as decrease in tumor growth administered via interavenous; type: functional, cell-based
# Outline: (§7)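 Female ICR mice, seven weeks old, inoculated s.c. in the footpad with 1 × 10^6 B16 cells in 20 µl PBS. Once tumors reached a mean diameter of 4-7 mm (day 0), mice were randomized into groups of three and dosed i.v. at 0, 2, 4 mg/kg. Two perpendicular tumor diameters and body weight were taken at least 3 times weekly. T/C% was calculated from relative tumor volume; body weight is expressed as % of day 0. Statistics by t-test.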
# B16 [30] = assay: Induction of apoptosis in mouse B16 cells at 0.5 uM after 24 hrs by FITC-annexin V/PI staining based fluorescence microscopy; type: functional, cell-based
# Outline: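 B16 cells were seeded on coverslips at 3 × 10^5 per well, allowed to attach for 24 h, then exposed to 0.5 µM for 24 h. After PBS washes, cells were stained with annexin V-FITC and PI (plus Hoechst33258) for at least 15 min at RT in the dark and viewed by fluorescence microscopy.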
# Mus musculus = assay: Toxicity in ICR mouse xenografted with mouse B16 cells assessed as change in body weight at 2 to 4 mg/kg, iv; type: organism-based; settings: in vivo; outline: as §7
# A-375 [31] = assay: Cytotoxicity against human A375 cells expressing p53 wild type assessed as colony formation at 0.5 uM after 10 days by SRB assay; type: functional, cell-based
# Outline: (§8)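 Cells were seeded at 100 per well and treated from the second day. Medium containing 0.5 µM agent was renewed every 3 days. After 10 days of treatment, colonies were stained with SRB and photographed. Three independent experiments.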
# RPMI-7951 [32] = assay: Cytotoxicity against human RPMI7951 expressing p53 mutant cells assessed as colony formation at 0.5 uM after 10 days by SRB assay; type: functional, cell-based; outline: as §8
Structure (SMILES),viability at 1 µM (A-375 [1]),viability at 1 µM [2],viability at 1 µM (MCF7),viability at 1 µM (A549),viability at 1 µM [3],"viability at 24 h, 1 µM [4]",Activity (A-375 [5]),Activity (A-375 [6]),Activity (A-375 [7]),Activity (A-375 [8]),inhibition (A-375 [9]),Activity (A-375 [10]),Activity (A-375 [11]),Activity (A-375 [12]),Activity (A-375 [13]),Activity (A-375 [14]),Activity (A-375 [15]),Activity (A-375 [16]),Activity (A-375 [17]),Activity (A-375 [18]),further results
COc1cc2c(cc1OCCCNC(=O)c1cc(OC)c(OC)c(OC)c1)N=C[C@@H]1CCCN1C2=O,82.6%,97.7%,94.6%,96.1%,96.4%,101%,,,,,,,,,,,,,,,
COc1cc2c(cc1OCCCCOc1cc(OC)c(OC)c(OC)c1)N=C[C@@H]1CCCN1C2=O,37.4%,62.3%,55.3%,77.9%,73%,109%,Active,Active,Active,Active,Active,47.9%,4.8%,32.6%,15.8%,Active,Active,Active,Active,tde,Activity (A-375 [19]): tde; Activity (A-375 [20]): tde; Activity (A-375 [21]): Active; Activity (A-375 [22]): Active; Activity (A-375 [23]): inactive; Activity (A-375 [24]): Active; Activity (RPMI-7951 [25]): Active; Activity (RPMI-7951 [26]): Active; Activity (RPMI-7951 [27]): Active; Activity (RPMI-7951 [28]): Active; inhibition (B16 [29]): Dose-dependent effect; Activity (B16 [30]): Active; Activity (Mus musculus): Non-toxic; inhibition (A-375 [31]): Active; inhibition (RPMI-7951 [32]): Active
COc1cc2c(cc1OCCCCCCOc1cc(OC)c(OC)c(OC)c1)N=C[C@@H]1CCCN1C2=O,84.8%,55.9%,79%,101%,90.2%,93.4%,,,,,,,,,,Active,Active,Active,Active,,
COc1cc2c(cc1OCCCCCOc1cc(OC)c(OC)c(OC)c1)N=C[C@@H]1CCCN1C2=O,37.7%,64.6%,55%,78%,69.4%,111%,Active,Active,Active,Active,Active,37%,4.2%,45.8%,16%,Active,Active,Active,Active,tde,Activity (A-375 [19]): tde; Activity (A-375 [20]): tde; Activity (A-375 [21]): Active; Activity (A-375 [22]): Active; Activity (A-375 [23]): inactive; Activity (A-375 [24]): Active; Activity (RPMI-7951 [25]): Active; Activity (RPMI-7951 [26]): Active; Activity (RPMI-7951 [27]): Active; Activity (RPMI-7951 [28]): Active; inhibition (A-375 [31]): Active; inhibition (RPMI-7951 [32]): Active
